A selection: hits, their analogues and other compounds. The true share with any hit is near 3.8%.
DENV2 CPE: inhibitors of DENV2 cytopathic effect, primary screen, cell-based, plate reader, single concentration; DENV2-infected cells, cytopathic effect rescue; CPE inhibition, % at 9.99 µM; 1.7% of 350,000 active; in the data active = CPE inhibition above about 20%, passing the limit was not always enough; inconclusive = no clear call, values can overlap the other calls; tested in BHK-21 cells;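 also: 0% = median of neutral control wells and 100% = median of positive control wells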
Xi reactivation: activators of inactive X chromosome reactivation, primary screen, imaging, XiGFP fibroblasts, GFP high-content imaging, set 2; XiGFP mouse fibroblasts, % GFP-positive cells imaging, 3 d; cells co-treated with 5-aza-dC sensitizer; scaled so ellipticine positive control = 100%; activation, % at 7.58 µM; 0.055% of 360,000 active; AID 743238, 2013;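 active = mean normalized replicate activation at least 10% and every replicate at or above 10%; inconclusive = only one of the two criteria met; inactive = mean below 10% and not all replicates reach 10%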;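 also: 0% = median of on-plate neutral control wells and 100% = ellipticine 6 µM median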
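assay system = SV40-immortalized XiGFP fibroblast cells, line 68-5-11 | buffer or medium = DMEM plus 5-aza-dC sensitizer | doses = single-point pinned compound dosing | times = 3-day compound exposure, then 15 min fixation at room temperature | benchmarks = positive control ellipticine, 6 µM final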
FN deposition inh: inhibitors of fibronectin matrix deposition, primary screen, AH1F cells, Alexa488-fibronectin fluorescence, plate reader; AH1F fibroblasts, overnight; inhibition, % at 12.6 µM; 0.086% of 350,000 active;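 active = mean inhibition across replicates of 30% or more, regardless of how many single replicates reach that level; inconclusive = mean under 30% yet at least half of replicates reach 30%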;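 also: positive control wells lacked labelled fibronectin entirely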
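Material: AH1F fibroblast monolayer depositing Alexa488-labelled fibronectin into matrix | Input: 10000 AH1F cells/well | Medium: DMEM plus 2% serum, read in PBS | Reagent: Alexa488-fibronectin, 24 nM final in well | Compound dosing: One dose per compound, pinned | Schedule: 1 h adhesion, overnight exposure | Measured by: Fluorescence at 485 nm excitation, 525 nm emission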
FGF22 binding: binders of human FGF22 protein, primary screen, FGF22 synaptogenesis inhibitor project, biophysical, thermal shift, single point. activity (Tm shift, normalised), % at 9.99 µM. 1.5% of 340,000 active. recombinant FGF22 thermal shift, SYPRO orange fluorescence; percent of sucrose octasulfate shift, DMSO zero;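 active = mean Tm shift, scaled 0 neutral to 100 positive control, at about 1.3% or above, every replicate too, limit read from the data; inconclusive = no clear call, values can overlap the other calls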
Target sequence (Q9HCT0 whole entry, looked up): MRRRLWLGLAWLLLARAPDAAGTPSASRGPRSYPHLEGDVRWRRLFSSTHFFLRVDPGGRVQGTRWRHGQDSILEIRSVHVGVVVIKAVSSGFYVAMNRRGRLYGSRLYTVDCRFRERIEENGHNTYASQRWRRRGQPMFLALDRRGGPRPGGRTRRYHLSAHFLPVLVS
ARNT-TACC3 inh: disruptors of ARNT/TACC3 protein interaction, primary screen, biochemical, AlphaScreen, single concentration | AlphaScreen His-ARNT PAS-B/GST-TACC3 binding, luminescence; TACC3 fragment carries E629A point mutation | AID 623870, 2012 | Transforming acidic coiled-coil-containing protein 3 (Homo sapiens), Q9Y6A5 | inhibition, % at 9.99 µM | 0.66% of 390,000 active;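 active = mean inhibition of replicates at least 50% and at least half of replicates each reaching 50%; inconclusive = half or more replicates reach 50% but mean below 50%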;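 also: 0% = complete ARNT plus TACC3 wells and 100% = ARNT alone without TACC3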
SIRT5 inh: SIRT5 desuccinylase inhibitors, primary screen, biochemical, fluorescence imaging, single point, set 5; Purified SirT5, succinyl-peptide AMC, trypsin-coupled fluorescence; inhibition, % at 15 µM; 1.1% of 330,000 active; in the data active = inhibition above about 15%; inconclusive = no clear call, values can overlap the other calls
Target sequence (Q9NXA8 whole entry, looked up): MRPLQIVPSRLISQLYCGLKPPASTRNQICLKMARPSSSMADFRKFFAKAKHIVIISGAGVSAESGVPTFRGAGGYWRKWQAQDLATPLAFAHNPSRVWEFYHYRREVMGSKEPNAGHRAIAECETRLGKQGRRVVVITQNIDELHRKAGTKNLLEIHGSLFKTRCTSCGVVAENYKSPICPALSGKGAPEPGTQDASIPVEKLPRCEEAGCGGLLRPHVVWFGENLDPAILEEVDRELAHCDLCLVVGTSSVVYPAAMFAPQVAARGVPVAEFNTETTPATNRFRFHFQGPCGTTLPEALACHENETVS
Active calls of the source: *; ? = inconclusive; nt = no result given.

SMILES	DENV2 CPE	Xi reactivation	FN deposition inh	FGF22 binding	ARNT-TACC3 inh	SIRT5 inh
CCCC(C)C1(CC)C(=O)NC(=O)N=C1N (centres undefined)	3.4	0.0	10.7	44.2*	2.4	1.5
O=C(O)[C@H]1[C@H](CO)[C@H]2Cn3c(ccc(-c4ccncc4)c3=O)[C@@H]1N2C(=O)C1CCC1	-2.6	0.5	nt	0.3	-12.6	-53.0
O=C(O)[C@@H]1[C@@H](CO)[C@@H]2Cn3c(ccc(-c4cccc(F)c4)c3=O)[C@H]1N2CCc1ccccc1	-2.6	0.4	nt	0.1	8.1	3.6
O=C1CC(=O)N(Cc2ccccc2)C(=S)N1	23.4*	0.1	2.4	0.1	-6.5	7.4
O=C(N/N=C/c1c(O)n(CCC2=CCCCC2)c(=S)[nH]c1=O)c1ccccc1	-3.9	-0.1	-5.6	0.4	27.1	-0.7
CCCN1[C@@H]2c3cccc(=O)n3C[C@H]1[C@H](CO)[C@H]2C(=O)N(C)C	-2.4	0.6	nt	-0.3	5.1	6.0
COc1ccc(CN2C(=O)CC(=O)NC2=O)cc1	nt	nt	9.0	nt	3.5	nt
O=c1[nH]c(O)c(N=Nc2cc([N+](=O)[O-])ccc2O)c(=O)[nH]1	nt	0.0	-3.9	0.2	56.6*	12.7
N#Cc1cccc(-c2ccc([C@H]3[C@H]4CN(C(=O)Cc5cccnc5)CCCCN4[C@H]3CO)cc2)c1	5.2	0.1	nt	-0.1	-4.3	10.9
COC(=O)[C@@H]1[C@@H](CO)[C@@H]2Cn3c(ccc(-c4cccc(OC)c4)c3=O)[C@H]1N2CC1CC1	-0.6	0.3	nt	0.2	3.5	-4.4
CC(C)c1oc(=O)cc2c1[C@@H](O)[C@H]1OC(=O)[C@@]3(C)C[C@@H](O)[C@@H](O)[C@@]2(C)C13 (some centres undefined)	87.0*	0.3	4.6	-0.1	nt	-1.4
COCCOC(=O)c1c(N)n(Cc2ccco2)c2nc3ccccc3nc12	nt	nt	nt	nt	62.4*	nt
Cn1c(=O)c2c(nc(N/N=C/c3c(O)n(C4CCCCC4)c(=S)[nH]c3=O)n2C)n(C)c1=O	-1.6	0.2	-5.0	nt	52.4*	2.7
COc1ccc(NC(c2ccccc2F)P(=O)(Oc2ccccc2)Oc2ccccc2)cc1 (centres undefined)	-0.9	0.0	4.4	44.3*	-9.8	3.8
Cc1ccc2c(c1)C1CN(C)CCC1N2C(=O)c1cccnc1Cl (centres undefined)	4.7	0.0	-14.2	0.1	-7.7	-1.4
C=CCC1([C@@H](C)CCC)C(=O)NC(=O)NC1=O	?	nt	nt	0.1	-0.1	nt
O=C(Cc1ccccn1)N1CCCCN2[C@H](C1)[C@@H](c1ccc(-c3ccccc3F)cc1)[C@@H]2CO	-11.5	?	nt	0.1	-1.7	0.7
C[C@H]1CN([C@@H](C)CO)C(=O)c2c(c3ccccc3n2C)-c2ccccc2CO[C@H]1CN(C)C(=O)Oc1ccccc1	81.2*	0.0	-4.8	nt	nt	5.0
COc1ccc(N/N=C/c2c(O)n(-c3cccc(C)c3)c(=O)[nH]c2=O)cc1	0.8	0.2	9.9	0.4	35.8	2.9
CC[C@H](C)[C@@H]1NC(=O)CNC(=O)c2csc(n2)[C@H](C(C)(C)O)OC(=O)C(C)(C)[C@H](CCCC(C)(Cl)Cl)OC(=O)c2csc1n2	3.1	0.6	48.1*	-0.5	nt	5.9
Cc1cccc(-n2c(O)c(/C=N/Nc3nc4c(c(=O)n(C)c(=O)n4C)n3C)c(=O)[nH]c2=S)c1	nt	0.0	-3.7	nt	71.8*	nt
Cc1ccccc1-c1ccc([C@@H]2[C@H]3CN(C(=O)Cc4ccccn4)CCCCN3[C@H]2CO)cc1	-6.9	0.0	nt	0.0	10.0	2.9
Cn1c(O)c(C=NC2CCCCC2)c(=O)[nH]c1=S	-4.4	0.3	nt	-0.2	4.1	-3.4
CC1Oc2cc3c(-c4c(O)cc(O)c5c(O)c6c(cc45)OC(C)C(C)C6=O)c(O)cc(O)c3c(O)c2C(=O)C1C (centres undefined)	nt	nt	nt	nt	79.7*	nt
COC(=O)c1c(N)n(Cc2ccc(OC)cc2)c2nc3ccccc3nc12	nt	nt	nt	nt	14.8*	nt
SMILES	DENV2 CPE	Xi reactivation	FN deposition inh	FGF22 binding	ARNT-TACC3 inh	SIRT5 inh
Cc1ccc2c(c1)C1CN(C)CCC1N2C(=O)c1cn(-c2ccccc2)nc1-c1ccccc1 (centres undefined)	-6.3	-0.1	-8.0	1.6*	12.2	2.0
COc1ccc2nc3oc(C(=O)N4CCC5(CC4)OCCO5)cc3cc2c1	6.4	0.3	-6.0	43.6*	5.6	-4.9
CC12CCC3C(CC=C4CC5(CCC43C)OCCO5)C1CCC2=O (centres undefined)	-1.1	0.0	-12.9	44.4*	1.3	7.6
C/C=C/c1ccc(C2[C@@H]3CN(C(=O)C4CCOCC4)C[C@H]2N3)cc1 (some centres undefined)	4.7	0.1	-5.6	nt	nt	-2.8
Cc1ccccc1-n1c(O)c(/C=N/Nc2nc3c(c(=O)n(C)c(=O)n3C)n2C)c(=O)[nH]c1=S	nt	0.2	4.3	nt	50.7*	nt
Cc1ccc(-n2c(O)c(/C=N/Nc3ccccc3)c(=O)[nH]c2=O)cc1C	-1.9	0.0	-5.7	0.0	nt	-0.6
CC(C)c1oc(=O)cc2c1[C@@H](O)[C@H]1OC(=O)[C@@]3(C)CC[C@@H](O)[C@@]2(C)C13 (some centres undefined)	0.3	0.0	2.1	0.1	2.8	nt
O=[N+]([O-])c1ccc(O)c([N+](=O)[O-])c1	9.7	?	2.5	0.1	-2.5	-1.6
O=C(Cc1ccccc1)N1CCCCN2[C@H](CO)[C@@H](c3ccc(C#Cc4ccccc4)cc3)[C@H]2C1	-1.6	0.0	nt	-0.7	-20.0	-0.3
C[C@]12CC[C@H](OS(=O)(=O)O)CC1=CC[C@@H]1[C@@H]2CC[C@]2(C)C(=O)CC[C@@H]12	-5.1	-0.1	3.8	-0.1	-2.4	-4.1
Cc1ccccc1N1C(=O)NC(=O)/C(=C\c2cnn(-c3ccccc3)c2)C1=O	-5.4	0.5	-0.7	0.1	-11.4	19.7*
O=C(N/N=C\C1C(=O)NC(=S)N(c2ccccc2)C1=O)c1ccc(O)cc1 (centres undefined)	7.4	0.0	-17.6	1.2	71.9*	nt
O=C(Cc1ccccc1)N1C[C@@H]2[C@H](c3ccccc31)[C@@H](CO)N2Cc1ccccc1	11.3	0.3	nt	0.1	4.1	-1.8
O=C(NCCO)c1nsnc1NCCCl	-11.1	0.0	9.4	43.3*	10.6	2.8
CN(C)CC(C(=O)Cc1ccccc1)c1ccccc1 (centres undefined)	-1.4	-0.1	32.0*	-0.1	-11.6	-2.4
